PMI act: activators of human phosphomannose isomerase; purified human PMI, coupled resazurin fluorescence, 20 min; stronger effect = higher value; 1 = vehicle control, 0 substrate-free wells; activation factor at 20 µM; 0.005% of 190,000 active; AID 1214;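 active means activation factor of 2 or more at 20 µM, relative to plate controls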
Target sequence (P34949 whole entry, looked up): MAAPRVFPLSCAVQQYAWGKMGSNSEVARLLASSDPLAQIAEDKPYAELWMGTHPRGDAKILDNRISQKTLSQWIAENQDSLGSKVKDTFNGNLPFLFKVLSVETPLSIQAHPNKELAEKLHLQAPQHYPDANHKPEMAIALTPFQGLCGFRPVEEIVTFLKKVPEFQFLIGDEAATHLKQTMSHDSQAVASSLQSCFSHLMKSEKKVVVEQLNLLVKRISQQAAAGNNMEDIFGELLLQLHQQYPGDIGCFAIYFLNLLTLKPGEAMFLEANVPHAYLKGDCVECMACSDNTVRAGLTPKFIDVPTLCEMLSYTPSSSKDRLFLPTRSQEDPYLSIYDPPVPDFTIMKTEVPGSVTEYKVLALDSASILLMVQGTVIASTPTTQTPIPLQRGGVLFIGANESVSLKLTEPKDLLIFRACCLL
G6PDH CS: L. mesenteroides G6PDH inhibition counter-screen; Purified L. mesenteroides G6PDH, diaphorase/resazurin coupled fluorescence, 45 min; inhibition, % at 5 µM; 0.12% of 200,000 active; AID 1020; in the data active means inhibition above about 50%
Diaph act CS: counter-screen for diaphorase-based assays: diaphorase activators and chemical reducers; Diaphorase/resazurin coupled assay, resorufin fluorescence, 16 min; stronger effect = higher value; 1 = vehicle wells, 0 = NADH-free wells; 0.005% of 190,000 active; activation factor at 20 µM;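 active means diaphorase activity raised at least twofold by the compound at 20 µM; inactive means activation factor below 2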
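test system = bacterial diaphorase enzyme (C. kluyveri) | quantity = enzyme 0.07 U/mL final | reagent = NADH substrate 0.114 mM plus resazurin dye 0.1 mM, final | incubation = 16 min enzyme reaction, ambient temperature | buffer or medium = HEPES pH 7.4 buffer with MgCl2 and Tween 20 | signal = fluorescence of resorufin, 544 nm excitation, 590 nm emission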
Diaph inh CS: inhibits diaphorase or chemically oxidizes, flagging diaphorase assay artifacts; diaphorase resazurin-to-resorufin fluorescence, NADH, 16 min; bacterial (C. kluyveri) enzyme, not human; inhibition, % at 20 µM; 0.69% of 190,000 active;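 active means primary screen inhibition at 20 µM above a set limit, cut at about 50% in these data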;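 further: plate controls were DMSO with full reaction for no effect and wells lacking NADH for full effect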
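Test system: Clostridium kluyveri diaphorase enzyme / Quantity: diaphorase at 0.14 U/mL in enzyme working solution / Incubation: 16-min room-temperature incubation before reading / Benchmarks: NADH-free wells as positive control, DMSO-only neutral wells / Signal: resorufin fluorescence 544/590 nm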
PMI act satM6P: PMI (human) activation, high substrate. coupled PMI enzyme assay, resazurin fluorescence, 20 min; stronger effect = higher value; 1 = untreated enzyme, 0 = substrate-free blank. activation factor at 20 µM. 0.34% of 190,000 active;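 active means activation factor of 2 or more at 20 µM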
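test system = human PMI in coupled enzyme assay | medium = HEPES-buffered pH 7.4 with magnesium and detergent | also added = 1.0 mM mannose-6-phosphate substrate with 0.22 mM NADP+ | compound = 20 µM single dose | times = 20 min incubation at room temperature | measured by = resorufin fluorescence (Ex 544/Em 590 nm) from resazurin via diaphorase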
* marks the source's active call; other numbers are inactive results; . = no result shown. This is a sample that favours compounds with a hit; in the whole collection about 1.1% have one here.

SMILES	PMI act	G6PDH CS	Diaph act CS	Diaph inh CS	PMI act satM6P
O=C(O)c1ccccc1Nc1ccccc1C(=O)O	1	6	0.9	12	1
CCC(C)(C)NC(=O)c1cc([N+](=O)[O-])ccc1N1CCOCC1	0.9	-6	0.9	13	1
CCN(C(=O)c1c(C)cc(=O)oc1C)c1ccc2c(c1)OCO2	1	11	0.9	8	1
Cc1cc(C)c2ccc(=S)[nH]c2n1	1.7	1	0.9	7	2.5*
Cc1sc(NC(=S)Nc2ccc(F)cc2)c(C(N)=O)c1C	0.5	12	0.4	58*	0.6
CC(C)c1nc2sc3c(=O)n(N)cnc3c2c2c1COC(C)(C)C2	0.8	4	0.5	49	0.9
CCOC(=O)C(C(=O)OCC)c1cc(Br)c2noc3c2c1C(=O)c1ccccc1-3	0.7	56*	0.4	62*	0.5
C=CC(C)(C)c1cc2cc3ccoc3cc2oc1=O	1	14	0.9	10	1
O=C(N1CCCCC1)N1CCN(S(=O)(=O)c2ccc(Cl)cc2)CC1	.	4	.	.	.
CCNc1nc(NCC)nc(N/N=C/c2ccc(O)c(O)c2)n1	0.4	19	0.4	61*	0.8
COc1ccc(N(CCCN2C(=O)c3cccc4cccc(c34)C2=O)C(=O)c2cccs2)cc1	0.9	6	0.3	67*	0.9
[O-]C1=N/[N+](=C/c2ccccc2Cl)CC1	1.5	0	0.9	14	2*
CN1CC2(Cc3c1ccc1ccccc31)C(=O)OC(C)(C)OC2=O	0.5	7	0.5	51*	0.4
Cc1ccc(N(CCC(=O)Nc2nnc(C3CC3)s2)S(=O)(=O)c2ccccc2)cc1	0.9	13	0.9	7	1
NN/C(=C\[N+](=O)[O-])Nc1ccc(Cl)cc1	1.5	3	0.8	16	2*
O=C(O)c1ccccc1C(=O)NNc1ccc(F)cc1F	1.6	0	0.8	19	2.5*
Cc1ccc(C(=O)c2coc3cc([N+](=O)[O-])c(O)c([N+](=O)[O-])c23)cc1	1.1	0	0.8	15	0.7
N#Cc1c(N)sc(=S)c2c1CCN(Cc1ccccc1)C2	0.9	-45	0.2	82*	1.5
O=C1OCC(c2ccccc2)=C1c1ccc(S(=O)(=O)N2CCOCC2)s1	1.3	-2	0.7	26	2*
O=[N+]([O-])c1ccccc1/C=C/C=N/n1c(-c2ccc(Cl)cc2)n[nH]c1=S	1.3	-1	0.8	22	1.2
CCCC1Nc2ccc(C(=O)O)cc2C2C=CCC12 (stereo not drawn)	1.6	11	0.9	10	2*
COc1ccccc1C(=O)N/C(=C/c1ccc(Br)cc1)C(=O)NCC(=O)O	0.9	8	0.8	16	0.9
O=C(NC1=C(NC2CCS(=O)(=O)C2)C(=O)c2ccccc2C1=O)c1ccccc1 (stereo not drawn)	0.9	51*	0.3	72*	0.7
O=C(COC(=O)[C@@H]1CC(O)CN1S(=O)(=O)c1ccccc1[N+](=O)[O-])Nc1ccc2ccccc2c1 (stereo partly drawn)	0.9	4	0.8	15	0.9
O=C(CSc1cccc(C(F)(F)F)c1)Nc1ccc(Cl)cc1Cl	0.9	0	0.8	18	0.9
SMILES	PMI act	G6PDH CS	Diaph act CS	Diaph inh CS	PMI act satM6P
N#C/C(=C\c1ccc(O)c([N+](=O)[O-])c1)c1nc2ccccc2s1	0.8	5	0	97*	1
COc1ccc(Cl)cc1NC(=S)NCc1ccco1	1	-3	0.9	6	1.1
CC1(C)C(c2ccco2)=[N+]([O-])C2(CCCCC2=O)N1O (stereo not drawn)	1.2	1	1	4	1.2
CSc1nc(NCc2ccco2)c2sc3nc(C(C)C)c4c(c3c2n1)CC(C)(C)OC4	0.9	5	0.1	86*	1
O=Cc1ccc(-c2ccccc2C(=O)O)o1	1	9	0.9	15	1
C/C(=N\Nc1ccc(F)cc1F)c1cccs1	1.5	0	0.8	17	1.6
O=C(Nc1cccc(O)c1)c1ccc(Br)cc1	0.9	-2	0.9	10	0.9
CCN(CC)CCOC(=O)c1ccc(NC(=O)c2ccc(Cl)c(S(=O)(=O)N3CCCCCC3)c2)cc1	1.1	7	1.1	-6	1.1
COCCn1c(-c2ccccc2)nc2c(c(=O)c3ccccc3n2C)c1=O	1	8	0.9	5	0.9
Cc1nc2c(-c3ccc(F)cc3)cnn2c2c1CCC2	0.9	-1	0.9	11	0.9
Cc1ccc(N2C(=O)CC(Sc3ccccc3C(=O)O)C2=O)cc1C (stereo not drawn)	1.1	1	0.9	8	1.1
CCC1(c2ccccc2)NC(=S)N(c2ccc(C)cc2)N1 (stereo not drawn)	1.3	3	0.9	13	1.3
CCCCNc1nc(=S)n(-c2ccccc2)c(C)c1C(C)=O	0.9	2	0.3	71*	0.9
Cc1cccc(C(C)C)c1NC(=O)c1ccc(CN(c2ccccc2)S(=O)(=O)c2ccccc2)cc1	1	-9	1.1	-6	1
COc1cc(CC(=O)OCn2nnc3ccccc3c2=O)cc(OC)c1OC	1	-2	0.9	11	1
CCOc1cc(/C=N/N=C(N)N)ccc1OCc1ccc(Cl)cc1	1.1	-2	2*	-100	1.2
Cc1nc2c(C(=O)NCCc3ccccc3Cl)c[nH]n2c(=O)c1Cl	1	0	0.4	65*	1.1
O=C(COC(=O)c1c(F)cccc1F)Nc1ccc2[nH]c(=O)[nH]c2c1	0.9	10	0.9	9	0.8
CCC1(C)Cc2nc3sc(C(=O)O)c(N)c3cc2CO1 (stereo not drawn)	1.5	12	0.8	21	2.2*
CC1(C)CC2(CC(c3ccccc3F)c3ccc(O)c(O)c3O2)NC(=S)N1 (stereo not drawn)	0.3	29	0.3	68*	0.5
CCOC(=O)c1ccc(N=C2SC(C(=O)NCCc3ccccc3)CC(=O)N2C)cc1 (stereo not drawn)	0.9	-8	0.5	54*	0.9
Nc1c(C(=O)NC2CC2)c2nc3ccccc3nc2n1-c1ccc2c(c1)OCO2	0.9	12	0.3	66*	0.5
COc1ccc(C(=O)CSc2n[nH]c(-c3ccco3)n2)cc1	1	2	0.8	20	0.8
N=C1/C(=C\c2ccc(-c3cc(Cl)cc(Cl)c3)o2)C(=O)N=C2SC=C(c3ccccc3)N12	0.8	-12	0.8	19	0.8
Cc1cccc(N=Cc2c(O)cc(C)oc2=O)c1	1.1	4	1	-5	1
O=C(c1ccccc1)c1ccc2nc(-c3ccco3)c(-c3ccco3)nc2c1	1.4	21	0.3	74*	1.1
O=C(O)c1sc2cc(C(F)(F)F)cnc2c1-c1cccs1	1.2	5	0.9	12	1
